The subject of series [1] is ISO-induced myocardial ischemia. The series is described as follows: ECG monitoring. The following applies: propranolol 30 mg/kg oral 14 days. The class given is in vivo, Sprague-Dawley (SD) rats. In a few lines:
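Male SD rats (n = 10/group) were dosed orally for 14 days, with ISO 85 mg/kg s.c. on days 7-14. Twenty-four hours after the last ISO, rats were anesthetized with 2% pentobarbital sodium (30 mg/kg i.p.) and fixed supine. Lead II ECG was recorded for 60 min for ST-segment and T-wave changes, QRS duration and VPB incidence.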

The test system is the same in series [2]. Briefly: H&E histopathological score of myocardial tissue. The class given is in vivo, Sprague-Dawley (SD) rats. The following applies: propranolol 30 mg/kg oral 14 days; ISO rats. The method, boiled down: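 ISO model: SD rats, 14-day oral pretreatment, ISO 85 mg/kg s.c. on days 7-14. Hearts were fixed in 4% paraformaldehyde for 24 h, paraffin-embedded and cut at 4 μm. Sections were H&E-stained and examined by light microscopy for myocardial damage. Final scores were consensus evaluations.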

Series [3] shares this test system. The series is described as follows: Cardiac index. In kind it is in vivo, Sprague-Dawley (SD) rats. The following applies: propranolol 30 mg/kg oral 14 days; vs ISO. The method, boiled down: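 Male SD rats (200 ± 20 g, n = 10/group) received oral gavage daily for 14 days, with ISO 85 mg/kg s.c. on days 7-14, 30 min post-gavage. After ECG, hearts were excised, rinsed in pre-cooled saline, blotted dry and weighed. Cardiac index = heart weight/body weight, in mg/g.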

Series [4] has the same test system. Briefly: Masson's trichrome staining, myocardial fibrotic area. In kind it is in vivo, Sprague-Dawley (SD) rats. Conditions: propranolol 30 mg/kg oral 14 days; ISO rats. The method, boiled down:
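ISO model: SD rats, 14-day oral pretreatment, ISO 85 mg/kg s.c. on days 7-14. Paraffin heart sections (4 μm) were deparaffinized and stained with Weigert's iron hematoxylin, then Biebrich scarlet-acid fuchsin, phosphomolybdic-phosphotungstic acid and aniline blue; collagen stains blue. Images were taken at 200x. Fibrosis was expressed as collagen-positive area as a percentage of total myocardial area.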

In series [5] the test system is Bax. The series is described as follows: Western blot of myocardial Bax. The class given is in vivo, Sprague-Dawley (SD) rats. The following applies: propranolol 30 mg/kg oral 14 days; ISO rats; Control = 1.00. On the technique in general: A western blot detects proteins with antibodies after separation by electrophoresis.
Series [6] has as its system Bcl-2. The series is described as follows: Western blot of myocardial Bcl-2. In kind it is in vivo, Sprague-Dawley (SD) rats. Conditions: propranolol 30 mg/kg oral 14 days; ISO rats; Control = 1.00.
The subject of series [7] is Cleaved caspase-3. The series is described as follows: Western blot of myocardial cleaved caspase-3. In kind it is in vivo, Sprague-Dawley (SD) rats. The following applies: propranolol 30 mg/kg oral 14 days; ISO rats; Control = 1.00.
Series [8] concerns Nrf2. Briefly: Western blot of myocardial Nrf2. The class given is in vivo, Sprague-Dawley (SD) rats. Conditions: propranolol 30 mg/kg oral 14 days; ISO rats; Control = 1.00.
For series [9], the system named is HO-1. The series is described as follows: Western blot of myocardial HO-1. The class given is in vivo, Sprague-Dawley (SD) rats. Conditions: propranolol 30 mg/kg oral 14 days; ISO rats; Control = 1.00.
Series [10] is classed as in vivo, Sprague-Dawley rats. In a few lines:
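Healthy SD rats (n = 6) received a single oral dose of extract at 54 mg/kg. Tail-vein blood (0.3 mL) was taken at 0, 0.25, 0.5, 1, 2, 4, 8, 12 and 24 h; plasma was stored at −80°C. Marker compounds were measured by validated HPLC-DAD (C18, 35°C, 0.1% formic acid water/methanol gradient).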

Series [11] concerns Nrf2/HO-1 and Casp-3 pathways. The series is described as follows: In vivo mechanistic validation using pathway inhibitors. On the set-up: species or system Sprague-Dawley (SD) rats. The following applies: for Effect on P.indicus-induced reduction in serum cTn-T: ML385 30 mg/kg or Z-DEVD-FMK 1 mg/kg i.p. before P. indicus 54 mg/kg + ISO; for Intrinsic cardiotoxicity of inhibitor: control experiments. The method, boiled down: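 Rats (n = 8/group) received the test extract at 54 mg/kg p.o. on days 1-14 and ISO 85 mg/kg s.c. on days 7-14. An Nrf2 inhibitor (30 mg/kg) or a caspase-3 inhibitor (1 mg/kg) was given i.p. 30 min before each gavage; an ISO + vehicle group was included. Inhibition was checked by myocardial HO-1/cleaved caspase-3 western blot. Myocardial SOD and MDA (homogenate, ELISA) and serum cTn-T were measured.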

The mark [12] stands for this setting: rat plasma, single oral P. indicus extract 54 mg/kg, n = 6.
Where [13] appears, read: Sprague-Dawley, rat, plasma, po, 54 mg/kg.

Structures are written as SMILES. Like-named read-outs stand apart in the source and are kept apart here.

As for `CC(C)NCC(O)COc1cccc2ccccc12` (stereo not drawn) [propranolol], the ST-segment elevation in [1] (ISO 85 mg/kg s.c. days 7-14) was 0.024 ± 0.033 mV. Also, in [1] (ISO rats), the QRS duration amounted to 0.041 ± 0.002 s and the “Ventricular premature beats (VPBs)” value came to 1.2 ± 0.3 beats/60 min. In addition, the “Pathological score (H&E) vs ISO group” value in series [2] is “significantly lower”. For the same molecule, the “ISO-induced increase of cardiac index (heart weight/body weight ratio)” value in series [3] is “significantly attenuated”. In addition, the “Fibrotic area (Masson's trichrome)” value in series [4] is 11.2 ± 2.1%. Further, the “Relative expression of protein Bax” value in series [5] amounted to 1.74 ± 0.36. In addition, in series [6], the “Relative expression of protein Bcl-2” value is on record as 0.63 ± 0.08. The “Relative expression of protein Cleaved caspase-3” value in [7] was determined as 2.48 ± 0.63. In [8], the “Relative expression of protein Nrf2” value turned out to be 2.55 ± 0.21. Besides, in series [9], the “Relative expression of protein HO-1” value was found to be 3.80 ± 0.64.
What is called Cmax is the peak of the concentration-time curve. Broadly, the Tmax is the time at which the peak concentration occurs. For `COc1cc(/C=C/C(=O)O)ccc1O` [Ferulic acid], in [10] (setting [12]), the AUC0-24h came to 3420 ± 510 ng·h/mL, the Cmax came out at 850 ± 110 ng/mL, the Tmax was 0.52 ± 0.15 h and the t1/2 stood at 2.8 ± 0.3 h.
Consider `Cc1ccccc1C(=O)N1CCc2cc(-c3nc(NC(=O)Cc4ccc5c(c4)OCO5)sc3C)ccc21` [ML385], for which, in [11] (ML385 30 mg/kg i.p. before P. indicus 54 mg/kg + ISO), the “Effect on P.indicus's antioxidant effect (SOD activity, MDA content)” value was “nullified P.indicus’s antioxidant effect”. In [11], the “Effect on P.indicus-induced reduction in serum cTn-T” value is “attenuated the P.indicus-induced reduction in serum cTn-T” and the “Intrinsic cardiotoxicity of inhibitor” value is “ruled out intrinsic cardiotoxicity”.
The term AUC(0-t) denotes exposure summed from dosing to a finite time, without extrapolation to infinity. The low end stands for low exposure, the high end for high exposure. As a reminder, the half-life is how long it takes for the measured level to halve. Take `O=c1c(O[C@@H]2O[C@H](CO)[C@@H](O)[C@H](O)[C@H]2O)c(-c2ccc(O)c(O)c2)oc2cc(O)cc(O)c12` [Quercetin-3-O-glucoside]: in series [10] (setting [13]), the AUC(0-t) turned out to be 5950 ± 720 ng·h/mL, the Cmax worked out at 1280 ± 150 ng/mL and the half-life was 3.2 ± 0.4 h. The time of peak concentration (Tmax) in series [10] (setting [12]) is on record as 0.50 ± 0.12 h.
In the case of `CCCCC/C=C\C/C=C\CCCCCCCC(=O)O` [Linoleic acid], in series [10] (setting [13]), the AUC(0-t) stood at 7210 ± 950 ng·h/mL, the Cmax is 2450 ± 300 ng/mL, the Tmax worked out at 0.25 ± 0.08 h and the half-life is 1.8 ± 0.2 h.
For the molecule `COC(=O)CC[C@H](NC(=O)[C@H](CC(=O)OC)NC(=O)OCc1ccccc1)C(=O)N[C@H](C(=O)N[C@@H](CC(=O)OC)C(=O)CF)C(C)C` [Z-DEVD-FMK], in series [11], the “Effect on P.indicus-induced reduction in serum cTn-T” value was “attenuated the P.indicus-induced reduction in serum cTn-T” and the “Intrinsic cardiotoxicity of inhibitor” value is on record as “ruled out intrinsic cardiotoxicity”. For the same molecule, the “Effect on P.indicus suppression of cleaved caspase-3 (western blot)” value in [11] (Z-DEVD-FMK 1 mg/kg i.p. 30 min before each P. indicus gavage (54 mg/kg) + ISO) was “reversed the suppression of cleaved caspase-3”. In [11] (Z-DEVD-FMK 1 mg/kg i.p. before P. indicus 54 mg/kg + ISO), the “Effect on P.indicus's anti-apoptotic action” value is on record as “selectively blocked its anti-apoptotic action”.

For the origin of these results see publication PMC12690059 (Dose-Response, 2025).
